Format in all cases: functional
Assay [1] is filed under the species Cavia porcellus. The experiment in a line: Tested for effect on guinea pigs sensitized with (+/-)-5-Methyl-3- methylene-dihydro-furan-2-one; Number of sensitive animals. In outline:
(§1)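 Female albino Hartley guinea pigs (250–300 g), sensitized by three intradermal nuchal injections of 0.1 mL on alternate days. The emulsion was 1:1 FCA/saline with 10% racemate (5% of each antipode). After 2 weeks rest, 0.25 mL of 1% or 2% methylene chloride solution was applied to a 2-cm2 area. Reactions were scored 0–3 every 24 h; av = summed scores/animals.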

For assay [2], the species on record is Cavia porcellus. Put plainly: Tested for effect on guinea pigs sensitized with (+/-)-5-Methyl-3- methylene-dihydro-furan-2-one; Number of sensitive animals out of 8 tested. The essentials: as §1
For assay [3], the species on record is Cavia porcellus. Put plainly: Tested for effect on guinea pigs sensitized with (R)5-Methyl-3 -methylene-dihydro-furan-2-one and number of animals showing erythema covering the part of the test area. The essentials: (§2)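 Female albino Hartley guinea pigs (250–300 g) received three 0.1-mL intradermal nuchal injections on alternate days of a 1:1 FCA/saline emulsion with 5% (+)-enantiomer. After 2 weeks rest, 0.25 mL of 1% or 2% methylene chloride solution was deposited on a 2-cm2 circle and read every 24 h. Erythema/swelling was scored 0–3; av = summed intensities divided by animal number.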

The species named for assay [4] is Cavia porcellus. Put plainly: Tested for effect on guinea pigs sensitized with (R)5-Methyl-3- methylene-dihydro-furan-2-one and number of animals showing erythema covering the whole test area. In outline: as §2
The species entered for assay [5] is Cavia porcellus. The experiment in a line: Tested for effect on guinea pigs sensitized with (+/-)-5-Methyl-3- methylene-dihydro-furan-2-one and av is calculated by adding the test intensity and divided by the number of animals. The essentials:
as §1

The species named for assay [6] is Cavia porcellus. Put plainly: Tested for effect on guinea pigs sensitized with (R)5-Methyl-3- methylene-dihydro-furan-2-one and av is calculated by adding the test intensity and divided by the number of animals. The essentials:
as §2

Assay [7] is filed under the species Cavia porcellus. Put plainly: Tested for effect on guinea pigs sensitized with (+/-)-5-Methyl-3- methylene-dihydro-furan-2-one and number of animals showing erythema and swelling of the test area. In outline: as §1
The species entered for assay [8] is Cavia porcellus. Put plainly: Tested for effect on guinea pigs sensitized with (R)5-Methyl-3- methylene-dihydro-furan-2-one and number of animals showing erythema covering the part of the test area. The essentials:
as §2

Assay [9] is filed under the species Cavia porcellus. Put plainly: Tested for effect on guinea pigs sensitized with (R)-5-Methyl-3-methylene-dihydro-furan-2-one; Number of sensitive animals out of 8 tested. In outline: as §2
The species entered for assay [10] is Cavia porcellus. The experiment in a line: Tested for effect on guinea pigs sensitized with (S)5-Methyl-3- methylene-dihydro-furan-2-one and av is calculated by adding the test intensity and divided by the number of animals. In outline:
(§3)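 Sensitization: female albino Hartley guinea pigs (250–300 g) were given three alternate-day 0.1-mL intradermal nuchal injections of 1:1 FCA/saline emulsion containing 5% (−)-enantiomer. Challenge after 2 weeks rest used 0.25 mL of 1% or 2% methylene chloride solution on a 2-cm2 area, read every 24 h. The scale was 0 (none) to 3 (erythema/swelling beyond area); av = summed scores/animals.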

The species named for assay [11] is Cavia porcellus. The experiment in a line: Tested for effect on guinea pigs sensitized with (S)5-Methyl-3 -methylene-dihydro-furan-2-one and number of animals showing erythema covering the whole test area. In outline: as §3
For assay [12], the species on record is Cavia porcellus. Put plainly: Tested for effect on guinea pigs sensitized with (R)5-Methyl-3- methylene-dihydro-furan-2-one; Number of sensitive animals out of 8 tested. The essentials: as §2
The species entered for assay [13] is Cavia porcellus. Put plainly: Tested for effect on guinea pigs sensitized with (S)5-Methyl-3- methylene-dihydro-furan-2-one and number of animals showing no reaction. In outline:
as §3

For assay [14], the species on record is Cavia porcellus. Put plainly: Tested for effect on guinea pigs sensitized with (+/-)-5-Methyl-3- methylene-dihydro-furan-2-one and number of animals showing erythema covering the whole test area. In outline:
as §1

For assay [15], the species on record is Cavia porcellus. The experiment in a line: Tested for effect on guinea pigs sensitized with (S)5-Methyl-3- methylene-dihydro-furan-2-one and number of animals showing erythema covering the whole test area. In outline:
as §3

Assay [16] is filed under the species Cavia porcellus. The experiment in a line: Tested for effect on guinea pigs sensitized with (+/-)-5-Methyl-3- methylene-dihydro-furan-2-one and number of animals showing erythema covering the part of the test area. The essentials:
as §1

The species named for assay [17] is Cavia porcellus. Put plainly: Tested for effect on guinea pigs sensitized with (S)5-Methyl-3- methylene-dihydro-furan-2-one; Number of sensitive animals out of 8 tested. The essentials:
as §3

Assay [18] is filed under the species Cavia porcellus. The experiment in a line: Tested for effect on guinea pigs sensitized with (R)5-Methyl-3 -methylene-dihydro-furan-2-one and number of animals showing erythema covering the whole test area. The essentials:
as §2

For assay [19], the species on record is Cavia porcellus. The experiment in a line: Tested for effect on guinea pigs sensitized with (+/-)-5-Methyl-3- methylene-dihydro-furan-2-one and number of animals showing no reaction. In outline:
as §1

Several values for one entry are separate records, joined by “and”; a condition that tells them apart may be missing. Identical values can stand only once.

In the case of `C=C1CC(C)OC1=O` (centres undefined), the “No. of sensitive animals” value in the assay listed under Cavia porcellus [1] stood at 8; in the assay filed under Cavia porcellus [2], 8; in the assay listed under Cavia porcellus [9], 8; in the assay filed under Cavia porcellus [12], 6; in the assay filed under Cavia porcellus [17], 8. The Skin tests intensity in the assay listed under Cavia porcellus [3] was 0; in the assay listed under Cavia porcellus [4], 5; in the assay filed under Cavia porcellus [7], 6 and 4; in the assay listed under Cavia porcellus [8], 1; in the assay listed under Cavia porcellus [11], 1; in the assay listed under Cavia porcellus [13] it was 0. The Skin tests intensity in the assay listed under Cavia porcellus [14] was 2 and 4; in the assay listed under Cavia porcellus [15], 7; in the assay listed under Cavia porcellus [16], 0; in the assay filed under Cavia porcellus [18], 2; in the assay listed under Cavia porcellus [19], 0. Further, the av in the assay listed under Cavia porcellus [5] is 1.8 and 1.5; in the assay filed under Cavia porcellus [6], 1.8 and 0.7; in the assay filed under Cavia porcellus [10], 1.9 and 0.9.

The record behind these values is ChEMBL document CHEMBL1122111, “Allergenic alpha-methylene-gamma-butyrolactones. Stereospecific syntheses of (+)- and (-)-gamma-methyl-alpha-methylene-gamma-butyrolactones. A study of the specificity of (+) and (-) enantiomers in inducing allergic contact dermatitis” (1982).
